Series [1] concerns HCT-116. The series can be described thus: Photocytotoxicity against human HCT116 cells expressing wild type p53 incubated for 24 hrs followed by light irradiation measured after 24 hrs by MTS assay in presence of ALA and FeCl3. In kind it is functional, cell-based. Background: Formazan colour is commonly taken as a measure of viable cells.
Series [2] concerns HCT-116. The series can be described thus: Dark cytotoxicity against p53-deficient human HCT116 cells after 96 hrs by MTT assay. The class given is cell-based. The settings on record: HCT-116, 96 h.
Series [3] relates to HCT-116. Kind of series: Cytotoxicity against human HCT116 cells expressing wild type p53 assessed as cell death at 50 uM. The class given is cell-based. The settings on record: hct-116, 50 µM.
In a further series the test system is HeLa. The series can be described thus: Dark cytotoxicity against human HeLa cells after 72 hrs by MTT assay. The class given is cell-based.
Series [4] deals with HCT-116. The series can be described thus: Induction of ROS generation in human HCT116 cells expressing wild type p53 at 8 nM after 24 hrs by spectrophotometry. In kind it is functional, cell-based.
Series [5] deals with HCT-116. Kind of series: Dark cytotoxicity against human HCT116 cells expressing wild type p53 after 96 hrs by MTT assay. The class given is cell-based. As to conditions: HCT-116, 96 h.
The test system of series [6] is HCT-116. The series can be described thus: Photocytotoxicity against human HCT116 cells expressing wild type p53 assessed as combination index incubated for 24 hrs followed by light irradiation measured after 24 hrs by MTS assay in presence of ALA. In kind it is functional. The gist of the method:
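HCT 116+/+ cells were treated with TSC at a range of concentrations plus ALA held at 1 mM. PpIX was irradiated at varied light doses, with doses increased in constant ratio. CI was calculated by the Chou–Talalay method as the summed doses in the combination divided by the dose of each therapy alone giving the same cytotoxic effect.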

Series [7] can be described thus: Ratio of IC50 for human HCT116 cells expressing wild type p53 to IC50 for human NHDF cells. In kind it is cell-based, HCT-116. As to conditions: HCT116 cells expressing wild type p53 and NHDF cells, read-out: Ratio IC50.
The subject of another series is NHDF. Kind of series: Dark cytotoxicity against human NHDF cells after 72 hrs by MTT assay. In kind it is cell-based.
A further series concerns Raji. Kind of series: Dark cytotoxicity against human Raji cells after 72 hrs by MTT assay. In kind it is cell-based.
Series [8] concerns HCT-116. The series can be described thus: Induction of ROS generation in human HCT116 cells expressing wild type p53 at 4 uM after 24 hrs by spectrophotometry. The class given is functional, cell-based.
Series [9] deals with HCT-116. The series can be described thus: Induction of 5-aminolevulinic acid-induced cellular PpIX formation in human HCT116 cells expressing wild type p53 at 50 uM by fluorescence plate reader analysis. In kind it is functional, cell-based.
Series [10] has as its system HCT-116. The series can be described thus: Induction of ROS generation in human HCT116 cells expressing wild type p53 at 1.6 nM after 24 hrs by spectrophotometry. In kind it is functional, cell-based.
A short description of series [11]: Ratio of IC50 for p53-deficient human HCT116 cells to IC50 for human Raji cells. The class given is cell-based. The settings on record: hct-116.

The IC50 is the concentration at which inhibition is half-maximal. Low values mean higher potency, high ones lower potency.

Activity calls are given as the source filed them. No cut-off for these calls is given here.

As for `Oc1cccc2ccc(/C=N/NC(=S)N3CCOCC3)nc12`, the result with HCT-116 [1] and in the series on HCT-116 [4] was Active. Besides, the IC50 is 16.8 nM in the series on HCT-116 [2]; 176 nM in the series on HeLa; 3.84 nM in the series on HCT-116 [5]; above 10000 nM in the series with NHDF; 21.2 nM in the series on Raji. Further, the Activity result with HCT-116 [3] is given as “Toxic”. Also, the CI in the series with HCT-116 [6] was determined as 0.08. In series [7], the selectivity ratio came to 2770.
Turning to `NC(=S)N/N=C/c1ncccc1N` [TRIAPINE], the result in the series on HCT-116 [1] and in the series with HCT-116 [8] was Active. Also, the IC50 in the series on HCT-116 [5] amounted to 1230 nM. Further, the CI in the series with HCT-116 [6] was determined as 0.85.
Consider `CCN1CCN(C(=S)N/N=C/c2ccccc2O)CC1`, for which the result in the series with HCT-116 [1] was Active. In addition, in the series with HCT-116 [9], the result was inactive. In addition, the IC50 is above 20000 nM with HCT-116 [2]; above 20000 nM in the series on HeLa; above 20000 nM in the series with HCT-116 [5]; above 20000 nM in the series on NHDF; above 10000 nM in the series on Raji. Besides, the CI in the series on HCT-116 [6] was determined as 0.95.
As to `CC(=O)N(O)CCCCCNC(=O)CCC(=O)N(O)CCCCCNC(=O)CCC(=O)N(O)CCCCCN` [DEFEROXAMINE], in the series with HCT-116 [1], the outcome was Active. In addition, the outcome with HCT-116 [9] was inactive. Further, the IC50 in the series with HCT-116 [2] and with HCT-116 [5] was above 200000 nM in each case. In addition, in the series on HCT-116 [6], the CI was determined as 1.01.
With `CN(C)C(=S)N/N=C/c1c(O)ccc2cccnc12`, the outcome in the series with HCT-116 [1] was Active. The result with HCT-116 [9] was inactive. The IC50 with HCT-116 [2], in the series with HCT-116 [5] and in the series with NHDF was above 20000 nM in each case. In addition, in the series on HCT-116 [6], the CI came to 6.08.
With `S=C(NN=C(c1ccccn1)c1ccccn1)N1CCN(c2ccccc2)CC1`, the result in the series with HCT-116 [1] and with HCT-116 [10] was Active. Further, the IC50 with HCT-116 [2] was 0.76 nM; in the series on HeLa it was 570 nM; with HCT-116 [5] it was 0.81 nM; in the series on NHDF, 1.73 nM; in the series on Raji, 0.32 nM. In the series with HCT-116 [3], the Activity result was “Toxic”. Besides, the CI in the series on HCT-116 [6] amounted to 0.47. In addition, the “Ratio IC50” value in series [11] stood at 2.4.

(Values after ChEMBL document CHEMBL3286392, “Iron chelators in photodynamic therapy revisited: synergistic effect by novel highly active thiosemicarbazones” (ACS Med Chem Lett, 2014).)
